The nature of data set [1]: Photostability of the compound in N,N-dimethylformamide assessed as compound degradation irradiated with 90 mW/cm2 light. The format is physicochemical.
Data set [2] can be described thus: Absorption property of the compound in chloroform assessed as absorption coefficient by UV-visible spectrophotometric method. The format is physicochemical. The gist of the method: (§1)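 Electronic absorption spectra recorded by UV-visible spectrophotometry at room temperature. Solvents were chloroform, isopropanol, acetonitrile, DMF, and PBS buffer containing 1% Cremophor EL/1,2-propanediol (10:3, v:v). Chloroform data were referenced to the non-halogenated parent dye.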

A short description of data set [3]: Dark toxicity in human MCF7 cells assessed as reduction in cell viability after 3 hrs by MTT assay. The format is cell-based. Background: Formazan colour is commonly taken as a measure of viable cells.
A short description of data set [4]: Absorption property of the compound in PBS containing 1% Cremophor EL/1,2-propanediol (10:3, v:v) system assessed as absorption coefficient by UV-visible spectrophotometric method. Type of data set: physicochemical. Conditions: buffer. The gist of the method: as §1
A short description of data set [5]: Induction of singlet oxygen generation in PBS containing 1% Cremophor EL/1,2-propanediol (10:3, v:v) system assessed as relative rate of DPBF degradation to MB at 1 uM irradiated with 90 mW/cm2 halogen light. Type of data set: functional. The gist of the method: (§2)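 Singlet oxygen generation measured with 1,3-diphenylisobenzofuran (DPBF) as scavenger. The decrease in DPBF absorbance at 411 nm was monitored over time during light irradiation, and the photodegradation rate was calculated.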

A short description of data set [6]: Absorption property of the compound in chloroform assessed as hypsochromic shift by measuring maximum absorption wavelength by UV-visible spectrophotometric method. Type of data set: physicochemical. The gist of the method: as §1
Data set [7] is described as follows: Stability of the compound in acetonitrile assessed as compound degradation under dark condition. Type of data set: physicochemical.
Data set [8] can be described thus: Absorption property of the compound in N,N-dimethylformamide assessed as absorption coefficient by UV-visible spectrophotometric method. The format is physicochemical. The gist of the method: as §1
Data set [9] can be described thus: Emission property of the compound in chloroform assessed as maximum emission wavelength by fluorescence spectrophotometric method. The format is physicochemical. In a few lines: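 Fluorescence spectrum recorded in chloroform by fluorescence spectrophotometer at room temperature.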
The nature of data set [10]: Induction of singlet oxygen generation in N,N-dimethylformamide assessed as relative rate of DPBF degradation to MB at 1 uM irradiated with 90 mW/cm2 halogen light. Type of data set: functional. The gist of the method: as §2
The nature of data set [11]: Stability of the compound in PBS containing 1% Cremophor EL/1,2-propanediol (10:3, v:v) system assessed as compound degradation under dark condition. Type of data set: physicochemical. As to conditions: buffer.
Another data set has as its system SW480. Briefly: Phototoxicity against human SW480 cells assessed as reduction in cell viability preincubated for 3 hrs followed by 54 J/cm2 light irradiation and measured after 24 hrs by MTT assay. Type of data set: functional, cell-based. Conditions: SW480, light or radiation study. The gist of the method: (§3)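 PS formulated in PBS containing Cremophor EL/1,2-propanediol (10:3, v:v) after THF removal, filtered, with concentration confirmed by UV-Vis. Cells were grown in DMEM with 10% FBS and seeded at 3×10^3 per well overnight. They were incubated with PS for 3 h, irradiated at λ > 590 nm, kept 24 h at 37 °C, then given MTT (0.5 mg/mL, 4 h) with DMSO solubilization and A490 read-out.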

A short description of data set [12]: Induction of singlet oxygen generation in isopropanol assessed as relative rate of DPBF degradation to MB at 1 uM irradiated with 90 mW/cm2 halogen light. The format is functional. The gist of the method: as §2
A short description of data set [13]: Absorption property of the compound in acetonitrile assessed as absorption coefficient by UV-visible spectrophotometric method. The format is physicochemical. In a few lines: as §1
A short description of data set [14]: Photostability of the compound in acetonitrile assessed as compound degradation irradiated with 90 mW/cm2 light. The format is physicochemical.
A short description of data set [15]: Photostability of the compound in isopropanol assessed as compound degradation irradiated with 90 mW/cm2 light. The format is physicochemical.
Data set [16] can be described thus: Absorption property of the compound in isopropanol assessed as absorption coefficient by UV-visible spectrophotometric method. Type of data set: physicochemical. The gist of the method: as §1
The subject of a further data set is MCF7. The experiment in a line: Phototoxicity against human MCF7 cells assessed as reduction in cell viability preincubated for 3 hrs followed by 54 J/cm2 light irradiation and measured after 24 hrs by MTT assay. Conditions: MCF7, light or radiation study. Type of data set: functional, cell-based. The gist of the method: as §3
Data set [17] can be described thus: Dark toxicity in human HeLa cells assessed as reduction in cell viability after 3 hrs by MTT assay. The format is cell-based. In a few lines: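 Compound was formulated with Cremophor EL/1,2-propanediol in PBS, filtered, and its concentration confirmed by UV-Vis. HeLa cells in DMEM with 10% FBS at 37 °C, 5% CO2 were seeded at 3×10^3 cells/well and adhered overnight. Cells were exposed to graded concentrations for 3 h without light, incubated 24 h, then MTT 0.5 mg/mL for 4 h; formazan dissolved in DMSO, A490 read.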

For data set [18], the system named is HeLa. Briefly: Phototoxicity against human HeLa cells assessed as reduction in cell viability preincubated for 3 hrs followed by 54 J/cm2 light irradiation and measured after 24 hrs by MTT assay. The format is functional, cell-based. As to conditions: light or radiation study. The gist of the method:
as §3

A short description of data set [19]: Photostability of the compound in PBS containing 1% Cremophor EL/1,2-propanediol (10:3, v:v) system assessed as compound degradation irradiated with 90 mW/cm2 light. Type of data set: physicochemical. As to conditions: buffer.
The nature of data set [20]: Dark toxicity in human SW480 cells assessed as reduction in cell viability after 3 hrs by MTT assay. Type of data set: cell-based.
Data set [21] deals with HeLa. The experiment in a line: Antitumor activity against human HeLa cells xenografted in Balb/c nu/nu mouse assessed as tumor growth inhibition at 2 mg/kg, iv pretreated for 15 mins followed by 54 J/cm2 light irradiation for 10 mins and measured after 24 days. Type of data set: functional, organism-based. The gist of the method:
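Female Balb/c nu/nu mice with subcutaneous HeLa tumors (5×10^6 cells) reaching 80–100 mm³ on day 7 were randomized, n = 5 per group. Mice received 2 mg/kg by tail vein, or saline for controls. After 15 min the tumor was irradiated once with 54 J/cm² (75 W halogen lamp, >590 nm filter, 90 mW/cm², 10 min), unanaesthetized. Calipers every other day; V = 0.5×L×W²; body weight tracked.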
For orientation: Xenograft models place foreign cells or tissue in a host animal.

Data set [22] can be described thus: Toxicity in human HeLa cells xenografted Balb/c nu/nu mouse assessed as body weight loss at 2 mg/kg, iv pretreated for 15 mins followed by 54 J/cm2 light irradiation for 10 mins and measured for 24 days. The format is organism-based. As to conditions: in vivo, 0.25 h. The gist of the method: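 Female Balb/c nu/nu mice (18-22 g) carried subcutaneous HeLa cells (about 5×10^6, right back) and were treated on day 7 at a tumor volume of 80-100 mm³. Five mice per group received a tail-vein dose; saline controls were also irradiated. Fifteen minutes later the tumor was irradiated once with a 75 W halogen lamp (590 nm cut-on, 90 mW/cm², 10 min), without anaesthesia. Body weight was recorded every other day.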

Active and inactive are the calls of the source. The rule behind the calls is not given here.

The term IC50 denotes the point on the concentration scale where inhibition reaches its midpoint.

Turning to `COc1ccc(C2=[N+]3C(=Nc4c(-c5ccccc5)cc(-c5ccc(OC)cc5)n4[B-]3(F)F)C(c3ccccc3)=C2Br)cc1`, the Stabilty result in data set [1] is recorded as “Unstable”; in data set [7], “Unstable”; in [11], “Unstable”; in [14], “Stable”; in [15], “Stable”; in [19], “Stable”. Besides, the Activity worked out at 81000 M⁻¹ cm⁻¹ in [2]; 34000 M⁻¹ cm⁻¹ in data set [4]; 679 nm in [6]; 59300 M⁻¹ cm⁻¹ in data set [8]; 720 nm in data set [9]; 59300 M⁻¹ cm⁻¹ in data set [13]. For the same molecule, in [16], the Activity worked out at 59300 M⁻¹ cm⁻¹. The IC50 at 3 h in [3], in data set [17] and in data set [20] was greater than 50 µM in each case. Further, the fold change (FC) in [5] came to 0.83; in data set [10], 0.19; in [12] it was 1.1. Besides, the 50% inhibitory concentration (IC50) came to 0.28 µM with SW480, 0.35 µM in the data set with MCF7 and 0.27 µM in the data set on HeLa [18].
For the molecule `COc1ccc(C2=[N+]3C(=Nc4c(-c5ccccc5)c(I)c(-c5ccc(OC)cc5)n4[B-]3(F)F)C(c3ccccc3)=C2I)cc1`, the Stabilty result is listed as “Unstable” in [1]; “Unstable” in [7]; “Unstable” in [11]; “Stable” in data set [14]; “Stable” in [15]; “Stable” in data set [19]. In addition, the Activity in data set [2] was 74000 M⁻¹ cm⁻¹; in [4], 34000 M⁻¹ cm⁻¹; in data set [6] it was 679 nm; in [8] it was 59300 M⁻¹ cm⁻¹; in data set [9], 723 nm; in data set [13] it was 59300 M⁻¹ cm⁻¹. The Activity in data set [16] was 59300 M⁻¹ cm⁻¹. Besides, the IC50 at 3 h in data set [3], in data set [17] and in [20] was greater than 50 µM each time. The fold change (FC) worked out at 2.2 in [5], 0.66 in data set [10] and 7 in data set [12]. Also, the values for the IC50 with SW480, in the data set on MCF7 and in the data set on HeLa [18] were 1.3 µM, 0.66 µM and 0.59 µM, respectively.
With `COc1ccc(C2=[N+]3C(=Nc4c(-c5ccccc5)c(Br)c(-c5ccc(OC)cc5)n4[B-]3(F)F)C(c3ccccc3)=C2I)cc1`, the Stabilty entry is listed as “Unstable” in data set [1]; “Unstable” in data set [7]; “Unstable” in data set [11]; “Stable” in [14]; “Stable” in data set [15]; “Stable” in data set [19]. Also, the Activity in [2] was 76000 M⁻¹ cm⁻¹; in data set [4], 34000 M⁻¹ cm⁻¹; in data set [6], 679 nm; in [8], 59300 M⁻¹ cm⁻¹; in data set [9], 720 nm; in data set [13], 59300 M⁻¹ cm⁻¹. In addition, the Activity in data set [16] was determined as 59300 M⁻¹ cm⁻¹. For the same molecule, the half-inhibitory concentration (IC50) at 3 h in data set [3], in data set [17] and in data set [20] was greater than 50 µM throughout. The fold change (FC) was determined as 2.3 in [5], 0.65 in data set [10] and 6.8 in [12]. Also, the values for the IC50 in the data set on SW480, in the data set with MCF7 and in the data set on HeLa [18] were 0.53 µM, 0.42 µM and 0.31 µM, respectively.
Turning to `COc1ccc(C2=[N+]3C(=Nc4c(-c5ccccc5)cc(-c5ccc(OC)cc5)n4[B-]3(F)F)C(c3ccccc3)=C2)cc1`, the Stabilty entry in data set [1] is listed as “Unstable”; in [7], “Unstable”; in data set [11], “Unstable”; in data set [14] it was “Stable”; in data set [15], “Stable”; in data set [19], “Stable”. Besides, the values for the Activity in data set [2], in data set [6] and in data set [9] were 99000 M⁻¹ cm⁻¹, 688 nm and 725 nm, respectively. The half-maximal inhibitory concentration (IC50) at 3 h in data set [3], in [17] and in [20] was greater than 50 µM in each case. Moreover, the fold change (FC) in [5] stood at 0.3; in data set [10] it was 0.04; in data set [12], 0.28. For the same molecule, the half-maximal inhibitory concentration (IC50) in the data set with SW480 stood at 12.1 µM; with MCF7 it was 9.4 µM; in the data set with HeLa [18] it was 11.6 µM.
Consider `C=Cc1c(C)c2cc3nc(c(CC(=O)O)c4[nH]c(cc5nc(cc1[nH]2)C(C)=C5CC)c(C)c4C(=O)O)[C@@H](CCC(=O)O)[C@@H]3C` [CHLORIN E6], for which the IC50 at 3 h in [3], in data set [17] and in data set [20] was greater than 50 µM throughout. In the data set with HeLa [21], the TGI result is “Active”. Moreover, the IC50 worked out at 3.1 µM in the data set on SW480, 3.4 µM in the data set on MCF7 and 1.92 µM in the data set with HeLa [18]. Further, the Activity result in [22] is listed as “Toxic”.
As to `COc1ccc(C2=[N+]3C(=Nc4c(-c5ccccc5)c(Br)c(-c5ccc(OC)cc5)n4[B-]3(F)F)C(c3ccccc3)=C2Br)cc1`, the Stabilty entry in [1] is recorded as “Unstable”; in [7], “Unstable”; in [11], “Unstable”; in data set [14], “Stable”; in data set [15] it was “Stable”; in data set [19] it was “Stable”. Moreover, the Activity is 77000 M⁻¹ cm⁻¹ in data set [2]; 34000 M⁻¹ cm⁻¹ in [4]; 679 nm in data set [6]; 59300 M⁻¹ cm⁻¹ in data set [8]; 720 nm in data set [9]; “Non-Toxic” in data set [22]. Further, the Activity in data set [13] and in [16] was 59300 M⁻¹ cm⁻¹ throughout. The IC50 at 3 h in [3], in [17] and in data set [20] was greater than 50 µM in each case. Further, the TGI entry in the data set with HeLa [21] is “Active”. Further, the fold change (FC) in data set [5] worked out at 1.9; in data set [10], 0.36; in data set [12] it was 4.5. The results for the IC50 in the data set with SW480, in the data set with MCF7 and in the data set on HeLa [18] were 0.16 µM, 0.15 µM and 0.13 µM, respectively.

For the origin of these results see ChEMBL document CHEMBL4725347, “Discovery of a Monoiodo Aza-BODIPY Near-Infrared Photosensitizer: in vitro and in vivo Evaluation for Photodynamic Therapy” (J Med Chem, 2020).
